The values that follow come from ChEMBL document CHEMBL2150928, “Symmetric kv1.5 blockers discovered by focused screening” (ACS Med Chem Lett, 2012).

≈ marks a conversion by molar mass, not a printed value. Calls of active or inactive are those of the source. The calls are words filed in the database; no cut-off is given here.

Data set [1] in a line: Octanol-water distribution coefficient, log D of the compound at pH 7.4 by shake-flask method. It counts as physicochemical.
The target of data set [2] is Potassium voltage-gated channel subfamily A member 5 (Homo sapiens, UniProt P22460). Briefly: Inhibition of human Kv1.5 ion channel after 3 mins by high-throughput planar patch clamp assay. Put shortly: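 Electrophysiology run on IonWorks high-throughput planar patch clamp, following a previously published method. IC50 values come from concentration-response testing of compounds retested for LC/MS purity.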
Background: The patch-clamp technique gives a direct electrical read-out from membranes.

The target of data set [3] is Voltage-gated inwardly rectifying potassium channel KCNH2 (Homo sapiens, UniProt Q12809). Briefly: Inhibition of human ERG expressed in CHOK1 cells. Format: cell-based, CHO-K1.
A short description of data set [4]: Dissociation constant, pKa of the compound. It counts as physicochemical.
A short description of data set [5]: Aqueous solubility of the compound at pH 7.4 after 24 hrs. The settings on record: aqueous medium. It counts as physicochemical.
Another data set addresses Cytochrome P450 3A4 (Homo sapiens, UniProt P08684). Kind of data set: Inhibition of human recombinant CYP3A4 expressed in Escherichia coli. It counts as ADME.
The next data set addresses Cytochrome P450 2D6 (Homo sapiens, UniProt P10635). Kind of data set: Inhibition of human recombinant CYP2D6 expressed in Escherichia coli. It counts as ADME.
The nature of data set [6]: Intrinsic clearance in human liver microsomes at 50 uM up to 45 mins. It counts as ADME, Microsome. The settings on record: read-out: CLH. In general terms: Microsomes from liver hold many membrane-bound enzymes, among them those of drug oxidation.
Data set [7] in a line: Intrinsic clearance in human hepatocytes assessed per million cells. It counts as ADME, cell-based, Hepatocyte. To be noted: read-out: CLH.
Data set [8] in a line: Apparent permeability from apical to basolateral side of human Caco2 cells. It counts as ADME, cell-based. The settings on record: Caco-2. (Caco-2 cells form a polarised layer with tight junctions and transporters.)
Data set [9] is described as follows: Fraction unbound in human plasma. It counts as ADME, cell-free.
A short description of data set [10]: Oral bioavailability in rat. It counts as ADME, organism-based. The settings on record: in vivo.
A short description of data set [11]: Clearance in iv dosed rat. It counts as ADME, organism-based. The settings on record: in vivo.
Data set [12] is described as follows: Half life in iv dosed rat. It counts as ADME, organism-based. To be noted: in vivo.
A short description of data set [13]: Volume of distribution at steady state in iv dosed rat. To be noted: in vivo, read-out: Vdss. Format: ADME, organism-based.

Chain of Potassium voltage-gated channel subfamily A member 5 (P22460 whole entry): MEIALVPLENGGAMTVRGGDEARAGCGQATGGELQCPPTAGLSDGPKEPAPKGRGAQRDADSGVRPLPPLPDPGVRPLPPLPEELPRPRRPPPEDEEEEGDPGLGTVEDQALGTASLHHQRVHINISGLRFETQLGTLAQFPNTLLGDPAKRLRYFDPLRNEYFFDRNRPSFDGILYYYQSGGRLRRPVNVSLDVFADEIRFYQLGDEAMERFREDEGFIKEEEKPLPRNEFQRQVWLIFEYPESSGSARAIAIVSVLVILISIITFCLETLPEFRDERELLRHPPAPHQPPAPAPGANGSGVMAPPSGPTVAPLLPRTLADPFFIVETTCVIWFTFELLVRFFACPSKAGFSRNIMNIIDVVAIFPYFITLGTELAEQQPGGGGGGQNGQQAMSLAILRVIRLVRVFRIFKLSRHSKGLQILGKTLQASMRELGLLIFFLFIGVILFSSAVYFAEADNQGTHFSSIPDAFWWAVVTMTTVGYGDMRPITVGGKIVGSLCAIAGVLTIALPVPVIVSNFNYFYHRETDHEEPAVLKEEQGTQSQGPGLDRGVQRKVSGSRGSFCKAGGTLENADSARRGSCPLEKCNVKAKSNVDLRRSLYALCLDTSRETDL
Chain of Cytochrome P450 2D6 (P10635 whole entry): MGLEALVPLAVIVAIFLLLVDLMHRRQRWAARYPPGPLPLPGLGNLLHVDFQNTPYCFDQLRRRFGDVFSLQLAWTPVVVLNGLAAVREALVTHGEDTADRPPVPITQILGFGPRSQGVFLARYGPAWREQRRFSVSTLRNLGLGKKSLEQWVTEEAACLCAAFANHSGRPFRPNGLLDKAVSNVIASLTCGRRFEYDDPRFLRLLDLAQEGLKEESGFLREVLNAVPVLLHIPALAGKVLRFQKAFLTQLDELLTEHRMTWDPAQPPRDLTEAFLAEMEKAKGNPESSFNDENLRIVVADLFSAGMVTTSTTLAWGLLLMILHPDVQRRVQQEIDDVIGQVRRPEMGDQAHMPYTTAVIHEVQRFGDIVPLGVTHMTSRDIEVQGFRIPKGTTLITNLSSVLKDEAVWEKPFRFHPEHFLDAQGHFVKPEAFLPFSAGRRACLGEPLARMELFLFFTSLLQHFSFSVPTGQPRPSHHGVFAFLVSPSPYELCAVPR
Chain of Voltage-gated inwardly rectifying potassium channel KCNH2 (Q12809 whole entry): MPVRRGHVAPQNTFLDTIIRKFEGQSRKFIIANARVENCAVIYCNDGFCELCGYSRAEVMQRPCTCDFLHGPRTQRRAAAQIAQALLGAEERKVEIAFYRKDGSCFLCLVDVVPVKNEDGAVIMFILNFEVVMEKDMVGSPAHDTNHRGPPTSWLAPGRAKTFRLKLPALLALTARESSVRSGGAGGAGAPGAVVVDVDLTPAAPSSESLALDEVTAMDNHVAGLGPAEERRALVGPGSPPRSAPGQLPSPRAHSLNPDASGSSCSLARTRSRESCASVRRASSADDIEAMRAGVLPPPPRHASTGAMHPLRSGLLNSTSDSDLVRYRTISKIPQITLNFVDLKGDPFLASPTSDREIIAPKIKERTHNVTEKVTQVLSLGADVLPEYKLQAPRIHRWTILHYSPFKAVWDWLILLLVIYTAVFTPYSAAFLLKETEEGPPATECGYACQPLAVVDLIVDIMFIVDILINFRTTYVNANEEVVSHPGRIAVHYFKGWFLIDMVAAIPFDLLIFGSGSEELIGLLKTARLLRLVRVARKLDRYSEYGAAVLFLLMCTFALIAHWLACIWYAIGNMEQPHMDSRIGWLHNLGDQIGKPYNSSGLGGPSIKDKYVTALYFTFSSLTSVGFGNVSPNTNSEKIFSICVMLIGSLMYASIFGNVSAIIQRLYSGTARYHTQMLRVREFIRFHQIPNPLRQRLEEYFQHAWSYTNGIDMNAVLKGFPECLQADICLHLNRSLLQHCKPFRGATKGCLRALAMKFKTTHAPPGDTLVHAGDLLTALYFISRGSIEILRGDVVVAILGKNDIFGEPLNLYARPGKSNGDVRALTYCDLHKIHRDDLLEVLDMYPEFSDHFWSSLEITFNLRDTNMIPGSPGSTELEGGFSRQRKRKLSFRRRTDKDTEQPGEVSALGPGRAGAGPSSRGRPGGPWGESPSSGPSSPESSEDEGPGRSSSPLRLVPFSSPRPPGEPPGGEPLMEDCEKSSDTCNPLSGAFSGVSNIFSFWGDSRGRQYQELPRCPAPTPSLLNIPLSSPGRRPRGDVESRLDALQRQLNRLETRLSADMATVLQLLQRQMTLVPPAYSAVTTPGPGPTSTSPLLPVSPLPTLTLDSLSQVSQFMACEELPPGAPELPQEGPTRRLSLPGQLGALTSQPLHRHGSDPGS
Chain of Cytochrome P450 3A4 (P08684 whole entry): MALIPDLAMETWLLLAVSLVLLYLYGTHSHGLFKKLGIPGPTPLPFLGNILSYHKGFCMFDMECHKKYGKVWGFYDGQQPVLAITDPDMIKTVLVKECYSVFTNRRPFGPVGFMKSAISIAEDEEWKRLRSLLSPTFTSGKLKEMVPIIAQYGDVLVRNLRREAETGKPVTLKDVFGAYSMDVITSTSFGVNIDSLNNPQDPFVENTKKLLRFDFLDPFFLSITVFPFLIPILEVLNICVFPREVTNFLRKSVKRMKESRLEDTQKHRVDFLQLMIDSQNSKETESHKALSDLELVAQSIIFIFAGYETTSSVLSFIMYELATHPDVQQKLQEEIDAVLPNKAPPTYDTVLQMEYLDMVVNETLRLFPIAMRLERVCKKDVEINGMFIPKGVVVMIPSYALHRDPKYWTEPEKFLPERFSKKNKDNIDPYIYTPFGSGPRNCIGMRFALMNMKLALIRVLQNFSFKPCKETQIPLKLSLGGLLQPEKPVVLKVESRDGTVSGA

The logD is lipophilicity at a set pH, counting ionised and neutral species. Higher therefore signals higher lipophilicity. In data set [1], `CC(C)[C@@H]1CC[C@@H](C)C[C@@H]1P(=O)(c1ccccc1)c1ccccc1` showed a logD of 6.
Turning to `NC(c1ccccc1)C(O)c1ccccc1` (centres undefined), in data set [2], the inhibition result is “inactive”.
Still for that read-out and setting: the value for `OC(c1ccccc1)C(NC1CCCCC1)c1ccccc1` (centres undefined) was “inactive”.
On to `c1ccc(C2NCCOC2c2ccccc2)cc1` (centres undefined), for which the inhibition result in data set [2] is “inactive”.
Still for that read-out and setting: then `O[C@@H](c1ccccc1)[C@H](c1ccccc1)N1CCOCC1`, with “inactive”.
Same read-out and setting: the value for `O[C@@H](c1ccccc1)[C@H](c1ccccc1)N1CCCC1` was “inactive”; that for `OC(c1ccccc1)C(c1ccccc1)N1CCNCC1` (centres undefined) was “inactive”; that for `CN(C)[C@@H](c1ccccc1)[C@@H](O)c1ccccc1` was “inactive”.
What is called IC50 is the point on the concentration scale where inhibition reaches its midpoint. As usually defined, the pKa is the negative logarithm of the acid dissociation constant. Higher therefore signals a group that holds its proton tightly. For orientation: solubility means the concentration that dissolves in the medium under given conditions. The low end stands for little dissolved substance, the high end for much dissolved substance. A word on the Papp A→B: it is the apparent permeability from the apical to the basolateral side of a cell layer. What is called fraction unbound is the share of the substance not bound to proteins or other matrix. Higher therefore signals much free substance. As usually defined, the clearance is the volume of plasma or blood freed of the substance per unit of time. A lower clearance goes with a low capacity for elimination. Broadly, the half-life is how long it takes for the measured level to halve. As to `c1ccc([C@H]([C@@H](c2ccccc2)N2CCCCC2)N2CCCCC2)cc1`, the concentration for half-maximal inhibition (IC50) in data set [2] was 0.2 µM; in [3], 25.1 µM; on Cytochrome P450 3A4, 20 µM; at Cytochrome P450 2D6 it was 0.126 µM. The molecule also yielded a pH-dependent lipophilicity (logD) in [1] of 4. In data set [4], this molecule had a pKa of 11. The molecule further yielded a solubility at 24 h in data set [5] of 95 µM (≈ 33.1 µg/mL). For the same molecule, the microsomal CLint at 50 µM in data set [6] turned out to be 14.1 µL/min/mg. In addition, the hepatocyte CLint in data set [7] was under 4 µL/min/1e6 cells. Further, the Papp A→B in data set [8] came to 10.3 ×10⁻⁶ cm/s. The free fraction (fraction unbound) in [9] amounted to 0.065. The bioavailability in data set [10] amounted to 103%. Moreover, the clearance in [11] was determined as 13.1 mL/min/kg. In data set [12], the half-life is 15.1 h. Further, the Vd in data set [13] was found to be 16.4 L/kg.
Regarding `O[C@@H](c1ccccc1)[C@@H](c1ccccc1)N1CCCCC1`, the inhibition result in data set [2] was “inactive”.
Regarding `CCCOc1ccc(C(O)C(c2ccccc2)N2CCCC2)cc1` (centres undefined), the inhibition result in data set [2] was “inactive”.
Take `c1ccc([C@@H]([C@H](c2ccccc2)N2CCCC2)N2CCCC2)cc1`: the IC50 in [2] was 0.3 µM; in [3], 31.6 µM; on Cytochrome P450 3A4, 12.6 µM; on Cytochrome P450 2D6 it was 0.316 µM. The log distribution coefficient (logD) in [1] came to 3.3. Further, the pKa in data set [4] came to 10.5. This molecule registered a solubility at 24 h in [5] of 100 µM (≈ 32 µg/mL). For the same molecule, the microsomal CLint at 50 µM in [6] was 21.6 µL/min/mg. Besides, in [7], the hepatocyte CLint was under 4 µL/min/1e6 cells. Also, in [8], the apical-to-basolateral permeability (Papp A→B) came out at 13.3 ×10⁻⁶ cm/s. The molecule further had a fraction unbound in data set [9] of 0.17. Besides, the bioavailability in data set [10] worked out at 48.9%. For the same molecule, the clearance in data set [11] is 10.8 mL/min/kg. In addition, the half-life in data set [12] is 7.1 h. Also, in [13], the Vd stood at 6.4 L/kg.
With `c1ccc([C@@H]([C@H](c2ccccc2)N2CCCCC2)N2CCCCC2)cc1`, the half-maximal inhibitory concentration (IC50) in [2] is 0.2 µM; in data set [3] it was 31.6 µM; on Cytochrome P450 3A4, 15.8 µM; on Cytochrome P450 2D6 it was 0.316 µM. Also, in data set [1], the logD amounted to 4.1. Besides, the pKa in data set [4] amounted to 11.4. In data set [5], this molecule showed a solubility at 24 h of 81 µM (≈ 28.2 µg/mL). In [6], the microsomal CLint at 50 µM was determined as 17.6 µL/min/mg. Further, in [7], the hepatocyte CLint was under 4 µL/min/1e6 cells. Also, the Papp A→B in [8] was determined as 10.2 ×10⁻⁶ cm/s. In data set [9], this molecule displayed a fraction unbound of 0.099. In addition, the bioavailability in [10] came to 26.6%.
`O=C(Cc1ccccc1)N[C@@H](c1ccccc1)[C@@H](O)c1ccccc1`: the inhibition result in [2] is “inactive”.
`CC(=O)NC(c1ccccc1)C(O)c1ccccc1` (centres undefined): the inhibition result in data set [2] is “inactive”.
Turning to `c1ccc([C@H]([C@@H](c2ccccc2)N2CCCC2)N2CCCC2)cc1`, the IC50 was 0.6 µM in data set [2], 31.6 µM in [3], 12.6 µM on Cytochrome P450 3A4 and 0.2 µM on Cytochrome P450 2D6. The same molecule came in with a logD in [1] of 3.2. The molecule also displayed a pKa in data set [4] of 10.4. The molecule also came in with a solubility at 24 h in data set [5] of 92 µM (≈ 29.5 µg/mL). Moreover, the microsomal CLint at 50 µM in data set [6] was found to be 12 µL/min/mg. The hepatocyte CLint in data set [7] is under 4 µL/min/1e6 cells. For the same molecule, the apical-to-basolateral permeability (Papp A→B) in data set [8] worked out at 14 ×10⁻⁶ cm/s. Moreover, the unbound share (fraction unbound) in data set [9] turned out to be 0.17. Moreover, the bioavailability in data set [10] is 15.6%. The same molecule gave a clearance in [11] of 91.8 mL/min/kg. For the same molecule, in [12], the half-life is 1 h. In addition, the Vd in [13] is 7.9 L/kg.
